# Published values from different studies.
# Compare with care: the assays were run in different laboratories.
Structure (SMILES),tested on,test,system,setting,endpoint,result
Cc1n[nH]c2ccc3nc(-c4ccc(C(=O)NCCN(C)C)cc4)c4c(c3c12)CCCCC4,G-361,cell growth or viability,,72 h,GI50,> 10 µM
C[C@@H](O)[C@H]1C(=O)N2C(C(=O)O)=C(SCCN=CN)C[C@H]12,Acinetobacter baumannii,"microbial growth, broth dilution",ATCC19606,,MIC,1 µg/mL
O=c1cc(OCc2cc(-c3ccccc3)no2)c2ccccc2o1,Z-138,"cell growth or viability, MTS",,72 h,IC50,> 100 µM
O=c1oc2c(O)c(O)cc3c(=O)oc4c(O)c(O)cc1c4c23,Streptococcus gordonii,"microbial killing, broth dilution",,,MBC,400 µg/mL
O=C1C(=Nc2ccc(Cl)cc2)c2ccccc2N1Cc1ccc(Br)cc1,B16,"cell growth or viability, MTT",,48 h,IC50,14.1 µM
C[C@@H]1O[C@@H](OC[C@H]2O[C@@H](Oc3c(-c4ccc(O)c(O)c4)oc4cc(O)cc(O)c4c3=O)[C@H](O)[C@@H](O)[C@@H]2O)[C@H](O)[C@H](O)[C@H]1O,Streptococcus gordonii,"microbial growth, disc diffusion",,500 µg/disc,inhibition zone,13 mm
Cc1n[nH]c2ccc3nc(-c4ccc(C(=O)NCCN(C)C)cc4)c4c(c3c12)CCCC4,G-361,cell growth or viability,,72 h,GI50,3.49 µM
CC[C@H]1OC(=O)[C@H](C)[C@@H](O[C@H]2C[C@@](C)(OC)[C@@H](O)[C@H](C)O2)[C@H](C)[C@@H](O[C@@H]2O[C@H](C)C[C@H](N(C)C)[C@H]2O)[C@](C)(O)C[C@@H](C)CN(C)[C@H](C)[C@@H](O)[C@]1(C)O,Acinetobacter baumannii,"microbial growth, broth dilution",ATCC19606,,MIC,1 µg/mL
CCc1ccc(N=C2C(=O)N(Cc3ccccc3)c3ccccc32)cc1,B16,"cell growth or viability, MTT",,48 h,IC50,0.5 µM
CCCCCCC#Cc1cncc(-c2nnc(SCc3cc([N+](=O)[O-])cc([N+](=O)[O-])c3)n2CCCN)c1,Acinetobacter baumannii,"microbial growth, broth dilution",ATCC17978,,MIC,32 µg/mL
Oc1cc(O)c2c(c1)O[C@H](c1cc(O)c(O)c(O)c1)[C@@H](O)C2,Streptococcus gordonii,"microbial killing, broth dilution",,,MBC,100 µg/mL
CO/N=C(\C(=O)N[C@@H]1C(=O)N2C(C(=O)O)=CCS[C@H]12)c1csc(N)n1,Acinetobacter baumannii,"microbial growth, broth dilution",ATCC19606,,MIC,16 µg/mL
O=C(O[C@@H]1O[C@@H]2COC(=O)c3cc(O)c(O)c(O)c3-c3c(cc(O)c(O)c3O)C(=O)O[C@H]([C@H]1O)[C@@H]2O)c1cc(O)c(O)c(O)c1,Streptococcus gordonii,"microbial killing, broth dilution",,,MBC,800 µg/mL
CC(C)(C)c1cc(NC(=O)Nc2ccc(-c3cn4c(n3)sc3cc(OCCN5CCOCC5)ccc34)cc2)no1,G-361,cell growth or viability,,72 h,GI50,> 10 µM
O=C1C(=Nc2ccccc2I)c2ccccc2N1Cc1ccc([N+](=O)[O-])cc1,B16,"cell growth or viability, MTT",,48 h,IC50,0.27 µM
C[C@H]1[C@H](NC(=O)/C(=N\OC(C)(C)C(=O)O)c2csc(N)n2)C(=O)N1S(=O)(=O)O,Acinetobacter baumannii,"microbial growth, broth dilution",ATCC19606,,MIC,16 µg/mL
CC(C)c1cccc(C(C)C)c1N=C1C(=O)N(Cc2ccccc2)c2ccccc21,B16,"cell growth or viability, MTT",,48 h,IC50,6.77 µM
O=C1O[C@H]2[C@@H]3OC(=O)c4cc(O)c(O)c(O)c4-c4c(O)c(O)c5oc(=O)c6c(c(O)c(O)c7oc(=O)c4c5c76)-c4c(cc(O)c(O)c4O)C(=O)OC[C@H]3OC(O)[C@@H]2OC(=O)c2cc(O)c(O)c(O)c2-c2c1cc(O)c(O)c2O (mixture of isomers),Streptococcus gordonii,"microbial killing, broth dilution",,,MBC,400 µg/mL
O=C1C(=Nc2ccc(Cl)cc2)c2ccccc2N1Cc1ccc([N+](=O)[O-])cc1,B16,"cell growth or viability, MTT",,48 h,IC50,0.58 µM
CN(C)[C@@H]1C(O)=C(C(N)=O)C(=O)[C@@]2(O)C(O)=C3C(=O)c4c(O)cccc4[C@@](C)(O)[C@H]3C[C@@H]12,Acinetobacter baumannii,"microbial growth, broth dilution",ATCCBAA1605,,MIC,> 64 µg/mL
Cc1cccc(N=C2C(=O)N(Cc3ccc(Br)cc3)c3ccccc32)c1,B16,"cell growth or viability, MTT",,48 h,IC50,6.87 µM
CNC(C)C1CCC(N)C(OC2C(N)CC(N)C(OC3OCC(C)(O)C(NC)C3O)C2O)O1 (stereo not drawn),Acinetobacter baumannii,"microbial growth, broth dilution",ATCC19606,,MIC,16 µg/mL
O=C1Nc2ccccc2C1=Nc1ccc(Cl)cc1,B16,"cell growth or viability, MTT",,48 h,IC50,32.6 µM
O=C1OC[C@H]2OC(O)[C@H](O)[C@@H](O)[C@@H]2OC(=O)c2cc(O)c(O)c(O)c2-c2c(O)c(O)c3oc(=O)c4c(c(O)c(O)c5oc(=O)c2c3c54)-c2c1cc(O)c(O)c2O (mixture of isomers),Streptococcus gordonii,"microbial growth, broth dilution",,24 h,MIC,200 µg/mL
